Experiment [1] in a line: Her2 expression decrease, cell viability multiplex – SKBR3 breast tumor cells, AlphaScreen, ATP viability, primary screen (AID 461;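 active = Her2 level under about 52% in both replicate screens, with viability over 70% of control, limit read from the data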;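 for Her2 level: lower value means less Her2 protein in the cells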;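 for viability: percent of carrier control wells set as 100% viability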). Particulars: SKBR3 Her2 protein level, 18-24 h, measured here: SKBR3 viability, ATP luminescence, at 10 µM.
Experiment [2] deals with Receptor tyrosine-protein kinase erbB-2 (Homo sapiens) (UniProt P04626). The experiment is described as above. Particulars: 18-24 h, at 10 µM, stronger effect = lower value.
Receptor tyrosine-protein kinase erbB-2 (Homo sapiens), sequence (P04626 whole entry, looked up): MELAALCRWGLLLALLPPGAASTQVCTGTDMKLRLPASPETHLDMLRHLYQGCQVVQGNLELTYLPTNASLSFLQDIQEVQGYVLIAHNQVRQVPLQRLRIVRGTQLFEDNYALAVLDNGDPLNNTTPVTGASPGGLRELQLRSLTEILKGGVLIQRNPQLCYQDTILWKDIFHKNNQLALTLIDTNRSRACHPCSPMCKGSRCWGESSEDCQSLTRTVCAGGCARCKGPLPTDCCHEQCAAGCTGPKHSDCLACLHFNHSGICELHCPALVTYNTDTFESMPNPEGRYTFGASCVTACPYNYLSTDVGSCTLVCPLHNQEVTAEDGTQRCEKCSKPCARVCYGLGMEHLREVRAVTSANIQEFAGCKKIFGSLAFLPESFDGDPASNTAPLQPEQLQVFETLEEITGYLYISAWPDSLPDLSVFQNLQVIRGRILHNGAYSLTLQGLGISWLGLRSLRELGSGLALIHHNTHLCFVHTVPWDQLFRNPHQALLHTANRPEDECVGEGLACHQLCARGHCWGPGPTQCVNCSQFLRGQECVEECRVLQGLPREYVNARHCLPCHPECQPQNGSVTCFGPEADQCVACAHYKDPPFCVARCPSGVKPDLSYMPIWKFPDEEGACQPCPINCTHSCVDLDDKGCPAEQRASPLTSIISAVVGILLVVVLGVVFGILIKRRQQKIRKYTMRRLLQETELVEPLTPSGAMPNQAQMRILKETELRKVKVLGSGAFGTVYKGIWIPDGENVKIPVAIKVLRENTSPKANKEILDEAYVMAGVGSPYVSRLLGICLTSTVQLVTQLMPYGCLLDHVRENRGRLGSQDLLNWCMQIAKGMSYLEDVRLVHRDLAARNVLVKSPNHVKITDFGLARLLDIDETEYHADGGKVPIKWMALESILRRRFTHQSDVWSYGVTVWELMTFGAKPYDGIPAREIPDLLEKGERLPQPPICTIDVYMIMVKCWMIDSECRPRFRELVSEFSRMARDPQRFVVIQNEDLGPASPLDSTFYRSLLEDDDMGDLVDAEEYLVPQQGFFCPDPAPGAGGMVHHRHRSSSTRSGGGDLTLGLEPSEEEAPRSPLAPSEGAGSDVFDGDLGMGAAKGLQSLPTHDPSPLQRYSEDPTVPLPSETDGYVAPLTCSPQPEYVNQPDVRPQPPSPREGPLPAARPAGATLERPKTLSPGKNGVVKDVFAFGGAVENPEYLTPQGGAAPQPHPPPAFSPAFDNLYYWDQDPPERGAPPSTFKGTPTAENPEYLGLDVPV
Experiment [3] is described as follows: reduced viability of SK-BR-3 breast cancer cells – cell-based, 24 h, human, pilot screen (AID 572;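 active = viability at or below 10% of carrier control in both of two separate runs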;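 note: compound exposure lasted between 18 and 24 h rather than exactly 24 h; 100% = carrier-treated control wells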). The settings on record: SK-BR-3 viability, CellTiter-Glo luminescence, at 10 µM, stronger effect = lower value.
Experiment [4] can be described thus: HUVEC growth inhibition – cell-based, human, primary screen (AID 575;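 active = viability at or below 30% in both replicate assays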;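 note: 100% = median of untreated cell wells with 0.1% DMSO on each plate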). The settings on record: HUVEC proliferation, CellTiter-Glo luminescence, 72 h; at 10 µM; stronger effect = lower value. In outline: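 System – primary HUVEC, no more than 12 passages · Medium – Low-serum (2% FBS) EBM, supplemented · Times – 72 h exposure, 37 °C, 5% CO2, 30 min RT equilibration · Measured by – luminescent ATP assay · Read-out – % viability relative to median vehicle-well signal on each plate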

The nature of experiment [5]: H69AR cell proliferation blockers – human, duplicate replicates, primary screen (AID 580;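 active = viability at or under a set limit in both replicates, limit being median viability minus 3 SD, cut at about 48% in these data, passing the limit was not always enough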;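 note: 100% = mean luminescence of untreated wells and 0% = no signal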). The settings on record: H69AR lung tumor cells viability, ATP luminescence, 72 h; at 10 µM; stronger effect = lower value.
Experiment [6] in a line: MRP1 drug-resistance reversers in H69AR cells – cell-based, doxorubicin co-treatment, pilot screen (AID 601;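 active = viability loss from added drug above about 55%, and viability with drug at most 40%, in both replicates, limit read from the data, passing the limit was not always enough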). The settings on record: CellTiter-Glo, 72 h, at 10 µM; for differential viability (reversal): stronger effect = higher value.
A short description of experiment [7]: yeast transport mutant growth inhibition pilot in 384-well plates, post-Golgi transport modulator project (AID 636; in the data active = inhibition above about 31%). The settings on record: absorbance 615 nm, about 18 h, stronger effect = higher value.
Experiment [8] is described as follows: growth suppression of yeast trafficking mutant, preliminary HTS, modulators of trafficking downstream of Golgi apparatus project, 1536-format plate, OD 615 nm (AID 637). Particulars: yeast transport mutant growth, absorbance 615 nm, 18 h; stronger effect = higher value.
Setting [9] is: H69AR cells + 2 uM doxorubicin, measured here: viability with 2 uM doxorubicin, stronger effect = lower value.
Setting [10] is: H69AR cells, compound alone cytotoxicity.

Activity calls are given as the source filed them. Cut-off read from the data, not from the text of the source, unless noted: active = inhibition above about 30%; inactive = the rest.

Take `CN(Cc1ccccc1)Cc1nc2c(c(=O)n(C)c(=O)n2C)n1Cc1ccc(Cl)cc1`: the viability in experiment [1] was 67.5%; in experiment [3], 67.5% (inactive); in experiment [4], 84.1% (inactive); in experiment [5] it was 86% (inactive); in experiment [6] (setting [9]) it was 84.2%; in experiment [6] (setting [10]), 86%. The Her2 level in experiment [2] is 102% (inactive). Besides, the differential viability (reversal) in experiment [6] (H69AR cells + 2 uM doxorubicin) is 1.76% (inactive). The inhibition in experiment [7] is -0.67% (inactive); in experiment [8] it was 7.05% (inactive).

For the compound `O=C1CC(c2ccc(Cl)cc2)n2nc(N3C(=O)c4ccccc4C3=O)nc2N1` (stereo not given), the viability was 106% in experiment [1]; 106% (inactive) in experiment [3]; 95.5% (inactive) in experiment [4]; 91.8% (inactive) in experiment [5]; 94.1% in experiment [6] (setting [9]); 91.8% in experiment [6] (setting [10]). Further, in experiment [2], the Her2 level was 93% (inactive). For the same compound, the differential viability (reversal) in experiment [6] (H69AR cells + 2 uM doxorubicin) is -2.29% (inactive). For the same compound, the inhibition in experiment [7] is -3.16% (inactive); in experiment [8] it was 4.59% (inactive).

Regarding `Cc1nnc(NC(=O)c2ccccc2F)s1`, the viability in experiment [1] is 100%; in experiment [3], 100% (inactive); in experiment [4], 107% (inactive); in experiment [5], 104% (inactive); in experiment [6] (setting [9]) it was 90.2%; in experiment [6] (setting [10]), 104%. Also, the Her2 level in experiment [2] is 101% (inactive). Also, the differential viability (reversal) in experiment [6] (H69AR cells + 2 uM doxorubicin) is 13.8% (inactive). The inhibition in experiment [7] is -3.24% (inactive); in experiment [8], 4.76% (inactive).

Turning to `Cc1[nH]c(=O)[nH]c(=O)c1S(=O)(=O)N(C)Cc1ccccc1`, the viability in experiment [1] was 108%; in experiment [3] it was 108% (inactive); in experiment [4], 96.2% (inactive); in experiment [5] it was 105% (inactive); in experiment [6] (setting [9]), 92.5%; in experiment [6] (setting [10]), 105%. Moreover, the Her2 level in experiment [2] was 106% (inactive). Also, in experiment [6] (H69AR cells + 2 uM doxorubicin), the differential viability (reversal) was 12.3% (inactive). Besides, the inhibition in experiment [7] was -0.66% (inactive); in experiment [8] it was -4.6% (inactive).

Regarding `COc1ccccc1-n1cnc(N)c1C(C)=O`, the viability in experiment [1] was 110%; in experiment [3], 110% (inactive); in experiment [4], 105% (inactive); in experiment [5] it was 103% (inactive); in experiment [6] (setting [9]), 104%; in experiment [6] (setting [10]), 103%. For the same compound, in experiment [2], the Her2 level was 103% (inactive). In addition, the differential viability (reversal) in experiment [6] (H69AR cells + 2 uM doxorubicin) was -0.75% (inactive). The results for the inhibition in experiment [7] and in experiment [8] were -4.21% (inactive) and 7.7% (inactive), respectively.

For the compound `COc1ccc(CC(NC(C)=O)C(=O)N2CCN(C(=O)N(C(C)C)C(C)C)CC2)cc1` (stereo not given), the viability in experiment [1] was 90.5%; in experiment [3], 90.5% (inactive); in experiment [4], 94.5% (inactive); in experiment [5], 94.2% (inactive); in experiment [6] (setting [9]) it was 88.3%; in experiment [6] (setting [10]) it was 94.2%. Also, in experiment [2], the Her2 level is 110% (inactive). For the same compound, the differential viability (reversal) in experiment [6] (H69AR cells + 2 uM doxorubicin) was 5.88% (inactive). In addition, the values for the inhibition in experiment [7] and in experiment [8] were -5.13% (inactive) and -12.8% (inactive), respectively.

For the compound `Cc1cnc(C(=O)OCC(=O)Nc2ccc(Oc3ccccc3)cc2)cn1`, the viability in experiment [1] was 77%; in experiment [3] it was 77% (inactive); in experiment [4], 91.5% (inactive); in experiment [5], 91.9% (inactive); in experiment [6] (setting [9]), 82.3%; in experiment [6] (setting [10]) it was 91.9%. In addition, the Her2 level in experiment [2] was 102% (inactive). Besides, the differential viability (reversal) in experiment [6] (H69AR cells + 2 uM doxorubicin) was 9.6% (inactive). In addition, the figures for the inhibition in experiment [7] and in experiment [8] were 5.51% (inactive) and -21.7% (inactive), respectively.

Turning to `CC(=O)N1CCc2cc(S(=O)(=O)NC(C(=O)NCc3ccccc3)C(C)C)ccc21` (stereo not given), the viability in experiment [1] was 97%; in experiment [3] it was 97% (inactive); in experiment [4], 94.6% (inactive); in experiment [5], 102% (inactive); in experiment [6] (setting [9]), 90.1%; in experiment [6] (setting [10]), 102%. In addition, the Her2 level in experiment [2] is 95.5% (inactive). The differential viability (reversal) in experiment [6] (H69AR cells + 2 uM doxorubicin) is 12.1% (inactive). In addition, the inhibition in experiment [7] was -2.5% (inactive); in experiment [8], -10% (inactive).

`O=C(O)CC1=C(O)C(=O)N(c2ccccc2)C1c1ccccc1` (stereo not given): the viability in experiment [1] is 102%; in experiment [3], 102% (inactive); in experiment [4], 96.9% (inactive); in experiment [5] it was 102% (inactive); in experiment [6] (setting [9]), 94.1%; in experiment [6] (setting [10]), 102%. Also, the Her2 level in experiment [2] is 107% (inactive). Moreover, the differential viability (reversal) in experiment [6] (H69AR cells + 2 uM doxorubicin) was 7.7% (inactive). The inhibition is -1.49% (inactive) in experiment [7] and -0.49% (inactive) in experiment [8].

On to `CCOc1cc(-c2nc(-c3ccccc3OC)no2)cc(OCC)c1OCC`, for which the viability is 90% in experiment [1]; 90% (inactive) in experiment [3]; 97.4% (inactive) in experiment [4]; 92.5% (inactive) in experiment [5]; 95.1% in experiment [6] (setting [9]); 92.5% in experiment [6] (setting [10]). In experiment [2], the Her2 level is 96.5% (inactive). The differential viability (reversal) in experiment [6] (H69AR cells + 2 uM doxorubicin) was -2.62% (inactive). Besides, the inhibition in experiment [7] is -2.13% (inactive); in experiment [8] it was 22% (inactive).

In the case of `COc1ccc(-n2ncc3c(NCCCN4CCOCC4)ncnc32)cc1`, the viability in experiment [1] was 102%; in experiment [3], 102% (inactive); in experiment [4], 103% (inactive); in experiment [5], 109% (inactive); in experiment [6] (setting [9]), 104%; in experiment [6] (setting [10]), 109%. Further, the Her2 level in experiment [2] was 102% (inactive). The differential viability (reversal) in experiment [6] (H69AR cells + 2 uM doxorubicin) was 4.54% (inactive). The inhibition in experiment [7] is -6.13% (inactive); in experiment [8], 7.87% (inactive).

Take `O=C(O)c1cc(Cl)c(Cl)cc1C(=O)N1CCCC1`: the viability is 97.5% in experiment [1]; 97.5% (inactive) in experiment [3]; 87.2% (inactive) in experiment [4]; 98.7% (inactive) in experiment [5]; 101% in experiment [6] (setting [9]); 98.7% in experiment [6] (setting [10]). For the same compound, the Her2 level in experiment [2] is 100% (inactive). The differential viability (reversal) in experiment [6] (H69AR cells + 2 uM doxorubicin) is -2.26% (inactive). The figures for the inhibition in experiment [7] and in experiment [8] were -1.79% (inactive) and -1.17% (inactive), respectively.

With `Cc1nc(/N=C(\N)Nc2ccccc2)nc2ccccc12`, the viability is 91.5% in experiment [1]; 91.5% (inactive) in experiment [3]; 74.5% (inactive) in experiment [4]; 78.7% (inactive) in experiment [5]; 99.7% in experiment [6] (setting [9]); 78.7% in experiment [6] (setting [10]). Further, the Her2 level in experiment [2] was 67.5% (inactive). In addition, the differential viability (reversal) in experiment [6] (H69AR cells + 2 uM doxorubicin) is -21% (inactive). Further, the values for the inhibition in experiment [7] and in experiment [8] were -0.26% (inactive) and 10.5% (inactive), respectively.

Take `Cc1c(/C(O)=C2/C(=O)C(=O)N(CCN3CCOCC3)C2c2cccnc2)cnn1-c1ccccc1` (stereo not given): the viability is 85.5% in experiment [1]; 85.5% (inactive) in experiment [3]; 110% (inactive) in experiment [4]; 91.5% (inactive) in experiment [5]; 82.3% in experiment [6] (setting [9]); 91.5% in experiment [6] (setting [10]). The Her2 level in experiment [2] was 108% (inactive). Also, in experiment [6] (H69AR cells + 2 uM doxorubicin), the differential viability (reversal) was 9.19% (inactive). For the same compound, the inhibition is 1.45% (inactive) in experiment [7] and -1.09% (inactive) in experiment [8].

Source of the values: PubChem BioAssay.
